Rows were chosen to be rich in hits. Some 2.4% of all compounds tested hit in one or more screens of this group.
Ecoli rRNA inh – inhibits bacterial ribosomal RNA function over humanized ribosomes | E. coli WT GFP vs humanized-ribosome RFP mutants, fluorescence, 24 h; hits give low values; DMSO median 0, no signal -100 | GFP signal change (wild-type ribosome), % (test concentration not listed) | 350,000 tested, 1.6% active;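 active = significant combined selectivity score with lowered wild-type GFP, culture density cut under 30%, mutant RFP and density less affected; inactive = any of these conditions unmet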
EWS-Fli inh – EWS/Fli transcriptional activity inhibition; 350,000 tested, 0.67% active; inhibition, % at 12.6 µM; AID 651661; A673 NR0B1-luciferase reporter, viability-normalised;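 active = mean inhibition of at least 50% after viability correction, with every replicate also passing that limit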;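 also: firefly luciferase signal divided by Alamar Blue viability fluorescence both relative to DMSO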
E-selectin induc – induces E-selectin expression in human endothelial cells; HUVEC E-selectin immunofluorescence imaging; normalized: neutral wells 0, TNF-alpha wells 100; 260,000 tested, 0.37% active; AID 686992; activation, % at 7.58 µM;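 active = mean E-selectin-positive cell signal at least 10% of the positive control, reached in at least 60% of replicates, without over 20% cell loss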
Target sequence (P16581 whole entry, looked up): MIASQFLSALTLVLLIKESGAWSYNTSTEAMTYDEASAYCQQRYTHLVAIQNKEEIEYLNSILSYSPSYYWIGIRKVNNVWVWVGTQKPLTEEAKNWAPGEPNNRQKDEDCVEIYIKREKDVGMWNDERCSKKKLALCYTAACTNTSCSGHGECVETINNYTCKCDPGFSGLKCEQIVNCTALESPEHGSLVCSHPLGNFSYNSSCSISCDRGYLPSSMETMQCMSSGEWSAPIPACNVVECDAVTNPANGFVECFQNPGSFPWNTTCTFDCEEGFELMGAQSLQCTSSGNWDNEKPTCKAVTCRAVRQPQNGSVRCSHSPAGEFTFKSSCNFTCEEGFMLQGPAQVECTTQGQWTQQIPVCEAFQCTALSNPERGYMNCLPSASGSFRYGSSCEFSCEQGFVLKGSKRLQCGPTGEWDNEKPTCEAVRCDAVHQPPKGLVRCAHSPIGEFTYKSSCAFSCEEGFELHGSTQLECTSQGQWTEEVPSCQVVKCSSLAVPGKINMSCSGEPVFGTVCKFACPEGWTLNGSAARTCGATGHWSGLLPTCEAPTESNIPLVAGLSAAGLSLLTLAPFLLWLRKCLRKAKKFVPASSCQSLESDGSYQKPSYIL
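Read-out: % PE-positive cells | Test system: HUVEC | Doses: One compound dose added by pin transfer | Buffer or medium: EGM-2 over gelatin coat | Signal: Immunofluorescence imaging | Benchmarks: TNF-alpha, DMSO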
LGR2 inh – blocks bursicon-induced cAMP signaling via Drosophila LGR2. 380,000 tested, 0.35% active. HEK293 LGR2, CRE-luciferase, bursicon-stimulated, 4 h. inhibition, % at 9.99 µM;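 active = drop in luminescence signal, shown as inhibition above about 50% in the replicate tests, limit read from the data, passing the limit was not always enough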;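 also: agonist challenge used bursicon conditioned medium at about half maximal strength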
DNA binding – small molecule DNA binding by fluorescence polarization | 640 tested, 2% active | salmon sperm DNA acridine orange fluorescence polarization | shares compounds with EWS-Fli inh | AC35, µM (titrated, usually from 68 µM) | AID 720586;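 active = fitted curve reaches a 35% signal fall AC35 below twice the sample's top valid tested dose, actives reach about 48 µM in these data; inactive = the rest, including activity in the rising direction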;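 also: lower polarization ratio signals compound binding to DNA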
Hits are given with their value; . = inactive; ? = inconclusive; / = no result given; ! = not confirmed by another sample.

SMILES | Ecoli rRNA inh | EWS-Fli inh | E-selectin induc | LGR2 inh | DNA binding
N#Cc1c(NC(=O)/C=C/c2ccco2)sc2c1CCCC2 | . | . | / | . | /
CC(C)NC(=O)N[C@@H]1CC[C@H](CC(=O)O)O[C@@H]1CO | . | . | . | . | /
CCCc1nc2ccc(NC(=O)c3cccs3)cc2c(=O)n1Cc1ccccc1Cl | . | 60 | / | . | .
Cc1nnc(NC(=O)c2ccc3c(c2)OCO3)s1 | . | . | . | . | /
N#CC(C#N)=C1C=CC=CN1/C(=C\c1ccco1)C(=O)c1ccc(Cl)cc1 | . | 86 | / | 105 | .
c1ccc(-c2ccc([C@H]3[C@H]4CNC[C@@H]3N4Cc3cc(-c4ccccc4)on3)cc2)cc1 | . | 58.4 | . | . | .
COc1cccc(-c2cccc(-c3nc(C(=O)NCC(F)(F)F)cc4c3[C@H](CCO)N([S@@](=O)C(C)(C)C)C4)c2)c1 | . | 54 | . | . | .
COc1ccc([C@H]2C/C=C\C[C@H](c3cccc(Cl)c3)NC(=O)[C@@H](c3ccccc3)CC(=O)N2)c(OC)c1 | . | / | / | / | /
CC(=O)Nc1cc(C(=O)NCc2ccco2)ccc1Sc1ccc(F)cc1 | . | 85 | / | . | .
CC1=NN(c2ccccc2)C(=O)/C1=C\C=C\c1ccccc1 | . | 63.6 | . | . | .
O=C([C@@H]1[C@@H](CO)[C@@H]2Cn3c(ccc(-c4ccncc4)c3=O)[C@@H]2N1Cc1cocn1)N1CCCCC1 | . | . | . | . | /
O=C(CN1c2ccccc2Sc2ccccc21)NNC(=S)Nc1ccc(Cl)cc1 | -48 | . | . | . | /
C[C@@H]1CN([C@@H](C)CO)C(=O)c2cc(Br)cnc2O[C@@H]1CN(C)C(=O)C1CCC1 | . | . | . | . | /
CCOc1ccccc1CNC(=O)c1ccc(Sc2ccc(Cl)cc2)c(NC(C)=O)c1 | . | 80 | / | . | .
O=C(Nc1ccc(F)cc1)N[C@H]1CC[C@H](CCNS(=O)(=O)c2cccc(Cl)c2)O[C@H]1CO | . | . | . | . | /
COc1cc(-c2cnc3c(NC=O)cc(-c4cccc(NC(C)=O)c4)cn23)cc(OC)c1OC | . | 62.1 | / | . | .
C=CCOc1ccccc1C(=O)/C=C1/C(=O)Nc2ccccc21 | . | 57.8 | . | . | .
CC(C)NC(=O)Nc1ccc2c(c1)C(=O)N([C@H](C)CO)C[C@@H](C)[C@@H](CN(C)S(C)(=O)=O)O2 | . | / | . | . | /
COc1ccc2c3c(n(C)c2c1)[C@@H](CO)N(CC1CCCC1)CC31CCN(Cc2nccs2)CC1 | . | . | . | . | /
COc1c(OC(C)=O)ccc(/C=C/c2ccc3cccc(OC)c3n2)c1[N+](=O)[O-] | / | / | . | . | /
C[C@H](CO)N1C[C@H](C)[C@H](CN(C)S(C)(=O)=O)Oc2ccc(NS(=O)(=O)c3cccs3)cc2C1=O | . | . | . | . | /
COc1cc(OC)cc(C(=O)N[C@H](C(=O)OCC(=O)Nc2ccc(OC)c(OC)c2)C(C)C)c1 | . | . | / | . | /
Cc1ccccc1N=CC1=C(O)c2ccccc2C1=O | . | 77.3 | / | 100.9 | .
CNC[C@@H]1Oc2c(NC(=O)C3CC3)cccc2C(=O)N([C@@H](C)CO)C[C@H]1C | . | . | . | . | /
Cc1ccccc1NC(=O)C(=Cc1ccc(C(=O)O)cc1)C(=O)Nc1ccccc1C | . | 54.2 | / | . | .
SMILES | Ecoli rRNA inh | EWS-Fli inh | E-selectin induc | LGR2 inh | DNA binding
Cc1cc(C)c2nc(NNC(=O)c3ccc(S(=O)(=O)N4CCCCC4)cc3)sc2c1 | -12 | . | / | / | /
CNC[C@H]1Oc2ccc(NS(=O)(=O)c3ccc(C)cc3)cc2CC(=O)N([C@@H](C)CO)C[C@H]1C | . | . | ? | . | /
O=C(NNc1nc2ccc(F)cc2s1)c1cccc(F)c1 | . | . | . | . | /
COc1ccc2c3c([nH]c2c1)[C@H](CO)N(Cc1cccc(F)c1)CC31CN(Cc2ccccn2)C1 | . | . | . | . | /
CCOC(=O)C1=C(c2ccccc2)OC(N)=C(C#N)C1c1cccs1 (stereo not given) | / | / | / | . | /
Cc1ccc(C(=O)N/N=C/c2ccc(OC(=O)c3ccccc3Cl)cc2)cn1 | . | . | . | . | /
COc1ccc(/C=C2\Oc3ccccc3C2=O)cc1 | . | 62 | . | 56 | .
COc1ccc(CNc2ncc(-c3ccc(F)cc3)n2C)c2ccccc12 | . | 82 | . | . | .
N#Cc1cccc(C#N)c1Oc1ccc(S(=O)(=O)Nc2ccccc2)cc1 | / | . | / | / | /
C[C@H](CO)N1C[C@H](C)[C@H](CN(C)Cc2ccccc2)Oc2ccc(NC(=O)Nc3cccc4ccccc34)cc2CC1=O | . | . | . | . | /
C[C@H]1CN([C@@H](C)CO)C(=O)c2cc(NC(=O)Nc3ccc(F)cc3)ccc2O[C@H]1CN(C)S(=O)(=O)c1cccs1 | . | . | 26.5 | . | /
COc1cc(C(=O)N2CCC(N3CCN(C)CC3)CC2)ccc1Nc1ncc2c(n1)N(C)c1ccccc1C(=O)N2C | . | 59 | . | . | .
CCCN1C(=O)/C(=C/c2nc3ccccc3c(=O)[nH]2)c2ccccc21 | . | 84 | / | . | .
C[C@H](CO)N1C[C@H](C)[C@H](CN(C)CC2CCCCC2)Oc2ccc(NC(=O)Nc3cccc4ccccc34)cc2C1=O | . | 61.9 | . | . | .
Cc1c(N=Cc2cc(Br)cc(Br)c2O)cccc1C(=O)O | . | 74 | / | . | .
CN1c2ccc(-c3ccc(C#N)cc3)cc2[C@H]2[C@H](CCN2S(=O)(=O)c2cccc(F)c2)[C@@H]1CO | . | 61.2 | . | . | .
COc1ccc([Si](C)(C)[C@@H]2[C@@H](CCn3cc([C@H](O)c4ccccc4)nn3)O[C@]3(C(=O)N(C)c4ccccc43)[C@H]2C)cc1 | / | . | / | / | /

Screens from PubChem.
